# Source: PMC3290340 (Pigment cell & melanoma research, 2012)
# Legend:
# UACC 903 cells [1] = test: Caspase-3/7 activity; type: cell-based, human; settings: UACC 903, 72 hours, tested 1, 2.5, 5.0 μM
# How it was run: (§1)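 UACC 903, A375M or 1205 Lu cells (5×10^3/well, 96-well) exposed 72 h to test compound or DMSO. Caspase-3/7 substrate Z-DEVD-R110 (Apo-ONE kit) added 4 h before the end of treatment. Read-out is fold increase in caspase-3/7 activity over DMSO-treated cells. At least 3 independent experiments, SEM.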
# UACC 903 cells [2] = test: Cell cycle analysis; type: cell-based, human; settings: 72 h
# How it was run: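 1.5×10^6 UACC 903 cells grown in 100-mm dishes, then treated 72 h with 1, 2.5 or 5.0 μM test compound or DMSO. Floating plus adherent cells collected by trypsinization and stained 30 min at 4 °C (propidium iodide 100 μg/ml, RNase A 20 μg/ml, Triton X-100 3 μg/mL in 0.1% sodium citrate). Phase distribution by FACScan.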
# UACC 903 cells [3] = test: Cellular S-1-P and ceramide content by LC-MS-MS, UACC 903; type: cell-based, human; settings: UACC 903, 2.5 and 5.0 μM, 48 hours
# How it was run: (§2)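 UACC 903 or 1205 Lu cells (2.0×10^6, triplicate dishes) in DMEM/10% FBS; after 24 h, PBS-washed and treated 48 h with 2.5 or 5.0 μM test compound or DMSO. Floating cells pelleted at 500 x g, 5 min, 4 °C, PBS-washed and pooled with scraped adherent cells. Extracts assayed by LC-MS-MS for sphingosine, S-1-P and ceramides.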
# A375M melanoma cells = test: MTS cell viability, A375M; type: cell-based, human; settings: value of the text (Fig. 3A, 72 hours)
# How it was run: (§3)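 5×10^3 cells/well in DMEM/10% FBS, pre-grown 36 h (melanoma lines) or 72 h (FF2441 fibroblasts, FOM melanocytes). Then exposed to test compound (0.5–100 μM) or DMSO for 24, 48 or 72 h. Viability by MTS relative to vehicle-treated cells; IC50 fitted per line. Melanoma values also averaged across the six melanoma lines.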
# 1205 Lu melanoma cells = test: MTS cell viability, 1205 Lu; type: cell-based, human; settings: value of the text (Fig. 3A, 72 hours)
# How it was run: as §3
# [4] = test system: UACC 903 xenografted melanoma tumors; test: Xenografted UACC 903 melanoma tumor growth; type: in vivo, nude mice; settings: UACC 903 xenograft, 100 mg/kg i.p. Mon/Wed/Fri, day 22
# How it was run: (§4)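 Female nude mice, 4-6 weeks old, injected s.c. above both rib cages with 5×10^6 UACC 903 or 2.5×10^6 1205 Lu cells in 0.2 ml DMEM/10% FBS. On day 6, randomized (n=5, 10 tumors per group). Dosed i.p. at 100 mg/kg in 50 μl DMSO (or DMSO alone) Mon/Wed/Fri for 3 weeks. Tumor dimensions by calipers; body weight monitored.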
# 1205 Lu cells [5] = test: Cellular S-1-P and ceramide content by LC-MS-MS, 1205 Lu; type: cell-based, human; settings: 48 hours
# How it was run: as §2
# melanoma cells = test: MTS cell viability, average/range over the melanoma cell lines; type: cell-based, human
# How it was run: as §3
# 1205 Lu cells [6] = test: Caspase-3/7 activity; type: cell-based, human; settings: 72 hours, tested 1, 2.5, 5.0 μM
# How it was run: as §1
# A375M cells = test: Caspase-3/7 activity; type: cell-based, human; settings: 72 hours, tested 1, 2.5, 5.0 μM
# How it was run: as §1
# UACC 903 melanoma cells = test: MTS cell viability, UACC 903; type: cell-based, human
# How it was run: as §3
# [7] = test system: CYCLIN D1 in UACC 903 cells; test: Western blot of CYCLIN D1; type: cell-based, human; settings: 72 h; for Decrease in CYCLIN D1 expression: compared to DMSO
# How it was run: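 UACC 903 cells treated 72 h with test compound or DMSO and lysed in HEPES pH 7.5 buffer with protease/phosphatase inhibitors. Lysates cleared at 10,000 x g, 10 min, 4 °C; 30 μg protein per lane. Blotted to PVDF and detected by ECL. Band intensity densitometry given as percent change versus DMSO-treated cells.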
# [8] = Body weight during i.p. treatment; type: in vivo, nude mice; settings: 100 mg/kg
# [9] = test system: 1205 Lu xenografted melanoma tumors; test: Xenografted 1205 Lu melanoma tumor growth; type: in vivo, nude mice; settings: 1205 Lu xenograft, 100 mg/kg i.p. Mon/Wed/Fri, day 21
# How it was run: as §4
# recombinant SPHK1 = recombinant SPHK1 (Homo sapiens, UniProt Q9NYA1); test: In vitro SphK activity assay with recombinant SPHK1; type: biochemical; settings: recombinant protein, Fig. 2B
# Chain of recombinant SPHK1 (Q9NYA1 whole entry): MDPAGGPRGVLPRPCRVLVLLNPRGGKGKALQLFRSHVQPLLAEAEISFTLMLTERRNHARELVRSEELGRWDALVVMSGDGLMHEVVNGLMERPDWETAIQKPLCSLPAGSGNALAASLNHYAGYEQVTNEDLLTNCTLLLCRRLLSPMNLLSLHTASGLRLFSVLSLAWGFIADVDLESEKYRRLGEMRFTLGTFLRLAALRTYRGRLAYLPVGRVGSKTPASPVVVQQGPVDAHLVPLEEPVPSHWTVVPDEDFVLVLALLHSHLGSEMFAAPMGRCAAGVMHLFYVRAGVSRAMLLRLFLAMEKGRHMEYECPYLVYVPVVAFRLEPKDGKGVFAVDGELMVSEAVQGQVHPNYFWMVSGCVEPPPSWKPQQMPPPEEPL
# recombinant SPHK2 = molecular target: T1, recombinant SPHK2 (Homo sapiens, UniProt Q9NRA0); test: In vitro SphK activity assay with recombinant SPHK2; type: biochemical; settings: Fig. 2B
# T1 sequence (Q9NRA0 1-654): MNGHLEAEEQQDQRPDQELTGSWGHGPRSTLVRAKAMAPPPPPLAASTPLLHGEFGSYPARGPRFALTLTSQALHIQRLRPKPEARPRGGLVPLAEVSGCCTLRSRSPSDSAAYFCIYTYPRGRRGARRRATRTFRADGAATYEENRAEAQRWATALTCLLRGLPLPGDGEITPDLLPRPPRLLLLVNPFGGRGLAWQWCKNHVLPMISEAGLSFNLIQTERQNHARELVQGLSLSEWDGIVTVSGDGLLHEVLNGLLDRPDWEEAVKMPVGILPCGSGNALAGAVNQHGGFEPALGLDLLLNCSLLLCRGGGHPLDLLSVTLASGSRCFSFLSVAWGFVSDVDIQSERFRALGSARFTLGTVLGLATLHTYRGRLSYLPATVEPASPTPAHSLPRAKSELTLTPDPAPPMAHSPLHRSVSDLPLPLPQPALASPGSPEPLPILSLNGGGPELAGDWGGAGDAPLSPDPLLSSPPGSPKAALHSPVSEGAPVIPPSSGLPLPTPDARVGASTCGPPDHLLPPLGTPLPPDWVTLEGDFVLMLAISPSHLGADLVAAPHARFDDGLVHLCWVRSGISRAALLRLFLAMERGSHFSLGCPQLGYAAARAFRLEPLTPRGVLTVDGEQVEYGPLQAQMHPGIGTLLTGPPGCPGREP
# [10] = UACC 903, 2.5 μM, compared to DMSO
smiles,measurement,setting,value
O=C(N/N=C/c1c(O)ccc2ccccc12)c1cc(-c2ccc3ccccc3c2)n[nH]1 [SKI-I],Concentration of maximal caspase-3/7 activity,UACC 903 cells [1],5 µM
same,Fold decrease of the G0/G1 cell population,UACC 903 cells [2]; [10],2.4 fold
same,Fold increase of the G2/M population,UACC 903 cells [2]; [10],2.5 fold
same,G2/M cell population,"UACC 903 cells [2]; UACC 903, 5 μM",below detectable levels
same,Effect on cellular ceramide levels,UACC 903 cells [3],induced
same,IC50,A375M melanoma cells,1.3 ± 0.27 µM
same,IC50,1205 Lu melanoma cells,4.89 ± 0.63 µM
same,Difference in tumor volume between vehicle control and treatment group,[4],~ 40%
same,Effect on cellular S-1-P,1205 Lu cells [5],no significant change
same,Effect on cellular ceramide levels,1205 Lu cells [5],increased
same,Fold more effective than SKI-II (average IC50 values),melanoma cells; SKI-I compared to SKI-II,~ 10 fold
same,IC50,"melanoma cells; read-out: Average IC50 for melanoma cells, 24 h treatment",20.6 µM
same,Concentration of maximal caspase-3/7 activity,1205 Lu cells [6],5 µM
same,Concentration of maximal caspase-3/7 activity,A375M cells,2.5 µM
same,Reduction of cell viability,"UACC 903 melanoma cells; UACC 903, 5 μM, 72 hours",50%
same,IC50,"UACC 903 melanoma cells; UACC 903, value of the text (Fig. 3A, 72 hours)",5.72 ± 0.35 µM
same,Decrease in CYCLIN D1 expression,"[7]; UACC 903, 1 μM",86.1%
same,Decrease in CYCLIN D1 expression,"[7]; UACC 903, 2.5 μM",97.1%
same,CYCLIN D1 levels,"[7]; UACC 903, 5 μM",almost undetectable
same,Body weight change,[8],No weight changes
same,Difference in tumor volume between vehicle control and treatment group,[9],~ 26%
"Oc1ccc(Nc2nc(-c3ccc(Cl)cc3)cs2)cc1 [SKI-II, 2-(p-hydroxyanilino)-4-(p-chlorophenyl) thiazole]",Inhibition of SPHK1 activity,recombinant SPHK1,effective at inhibiting
same,Effect on cellular S-1-P,UACC 903 cells [3],did not effect
same,Effect on cellular ceramide levels,UACC 903 cells [3],did not effect
same,Difference in tumor volume between vehicle control and treatment group,[4],no effect on tumor growth
same,Body weight change,[8],No weight changes
same,Inhibition of SPHK2 activity,recombinant SPHK2; recombinant protein,effective at inhibiting
same,Selectivity SPHK1 versus SPHK2,recombinant SPHK2; recombinant proteins,slightly enhanced selectivity to SPHK2
